Test results: PMC12040810 (AMB Express, 2025)
In brackets after ≈: the same amount, converted by molar mass. Several values for one entry are separate records, joined by “and”; a condition that tells them apart may be missing. Equal entries are not always repeated.

Assays:
[1] = tested on: L. major promastigotes; assay: In vitro anti-promastigote activity, viability by eosin 0.1% vital stain; assay type: cell-based; conditions: Leishmania major, 48 h
In short: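 L. major promastigotes (strain MRHO/IR/75/ER) were kept in RPMI 1640 (pH 7.4) with 20% FBS, 25 mM HEPES and penicillin/streptomycin at 24 °C, passaged every 3 days. Log-phase cells (100 µl at 1 × 10^6/ml) received 100 µl of test compound solution; PBS was the negative control. Plates were held at 26 °C.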

[2] = tested on: L. major; assay: In vivo anti-leishmanial effects, lesion size after topical ointment treatment; parameters: species or system BALB/c mice; conditions: group receiving amphotericin B
In short: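 Female BALB/c mice (about 20 g, 6–7 weeks), 5 per group, were injected subcutaneously at the tail base with 1.5 × 10^6 stationary-phase L. major promastigotes. Nodules and ulcers formed by day 21, and lesion amastigotes were confirmed by microscopy at 1000×. Topical ointments were given over 28 days, with vehicle ointment or PBS as controls. Lesion diameter was measured weekly with a dial micrometer before and after treatment.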

[3] = Biochemical analysis of serum AST and ALT; assay type: in vivo, BALB/c mice; conditions: for level of AST: serum, after treatment, P = 0.072
In short: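 Female BALB/c mice (about 20 g, 6–7 weeks), 5 per group, were infected subcutaneously at the tail base with L. major promastigotes and then given topical ointment treatments. After 28 days, serum was drawn and AST and ALT were measured with a commercial kit. The manufacturer's normal ranges were ALT 75–90 IU/l and AST 125–155 IU/l.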

[4] = tested on: human blood suspension; assay: Hemolytic assay, spectrophotometric, free hemoglobin at 540 nm; assay type: cell-based
[5] = tested on: L929 cell line; assay: Cell toxicity assay; assay type: cell-based
[6] = 12 h, composition as in the label, concentration of controls not given
[7] = 24 h, composition as in the label, concentration of controls not given
[8] = 48 h, composition as in the label, concentration of controls not given
[9] = 6 h, composition as in the label, concentration of controls not given

Row | Compound | IC50 [1] [µg/mL] | wound size after 28 days ([2]; after 28 days of treatment) [mm] | wound size before treatment ([2]; before treatment) [mm] | toxicity judged by AST and ALT ([3]; blood samples after 28 days, in words) | level of AST [3] | Hemolytic activity (%) ± SD ([4]; 12 h, amphotericin B 500 µg/ml) | Hemolytic activity (%) ± SD ([4]; 24 h, amphotericin B 500 µg/ml) | Hemolytic activity (%) ± SD ([4]; 48 h, amphotericin B 500 µg/ml) | Cytotoxic activity (%) ± SD ([5]; 6 h, amphotericin B 500 µg/ml) [%] | Cytotoxic activity (%) ± SD ([5]; 12 h, amphotericin B 500 µg/ml) [%] | Cytotoxic activity (%) ± SD ([5]; 24 h, amphotericin B 500 µg/ml) [%] | toxicity in the MTT assay ([5]; in words, chitosan at 10, 50, and 100 mg/ml) | Hemolytic activity (%) ± SD [4, 6] [%] | Hemolytic activity (%) ± SD [4, 7] [%] | Hemolytic activity (%) ± SD [4, 8] [%] | Cytotoxic activity (%) ± SD [5, 9] [%] | Cytotoxic activity (%) ± SD [5, 6] [%] | Cytotoxic activity (%) ± SD [5, 7] [%]
1 | C[C@@H]1[C@H](O)[C@@H](C)/C=C/C=C/C=C/C=C/C=C/C=C/C=C/[C@H](O[C@@H]2O[C@H](C)[C@@H](O)[C@H](N)[C@@H]2O)C[C@@H]2O[C@](O)(C[C@@H](O)C[C@@H](O)[C@H](O)CC[C@@H](O)C[C@@H](O)CC(=O)O[C@H]1C)C[C@H](O)[C@H]2C(=O)O [Amphotericin B] | 256 (≈ 277 µM) | 1.59 | 15.71 | highest drug toxicity | higher compared to the other treatment groups | 13.9% and 13.9 ± 0.4% | 17.9% and 17.9 ± 0.9% | 18.4% and 18.4 ± 0.9% | 0.43 ± 0.03 | 0.41 ± 0.07 | 0.41 ± 0.04 | significantly lower than those of cisplatin | – | – | – | – | – | –
2 | CNC[C@H](O)[C@@H](O)[C@H](O)[C@H](O)CO.[O]=[Sb](=[O])[OH] [Glucantime] | – | – | – | – | higher compared to the other treatment groups | – | – | – | – | – | – | – | 15.6 ± 0.5 | 18.6 ± 0.6 | 20.3 ± 0.8 | 0.43 ± 0.002 | 0.38 ± 0.01 | 0.35 ± 0.02
3 | Triton X100 | – | – | – | – | – | – | – | – | – | – | – | – | 90.1 ± 4.5 | 99.4 ± 0.5 | 100 ± 0.0 | 0.14±-0.002 | 0.11 ± 0.02 | 0.11 ± 0.006
